Measurements reported in ChEMBL document CHEMBL1149785, “Synthesis and biological evaluation of helicid analogues as novel acetylcholinesterase inhibitors” (Eur J Med Chem, 2008).
Active and inactive are the calls of the source. No cut-off for these calls is given here.

Columns and labels:
[1] = molecular target: Cholinesterase (Equus caballus) (UniProt P81908); assay: Inhibition of horse serum BuChE upto 500 uM by Ellman's method
How it was run: (§1)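 Modified Ellman assay with acetylthiocholine (AChE) or butyrylthiocholine (BuChE) as substrate, from 0.075 M stock solutions, and DTNB from a 0.01 M stock, in phosphate buffer. Enzyme, DTNB and test compound were pre-incubated for 15 min at 37 °C, then substrate was added. Absorbance was read at 412 nm for 1 min. Five concentrations, normally 10^-4 to 10^-9 M, each in triplicate.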

[2] = molecular target: Acetylcholinesterase (Electrophorus electricus, UniProt O42275); assay: Inhibition of Electrophorus electricus AChE by Ellman's method
Sequence of Acetylcholinesterase (O42275 whole entry): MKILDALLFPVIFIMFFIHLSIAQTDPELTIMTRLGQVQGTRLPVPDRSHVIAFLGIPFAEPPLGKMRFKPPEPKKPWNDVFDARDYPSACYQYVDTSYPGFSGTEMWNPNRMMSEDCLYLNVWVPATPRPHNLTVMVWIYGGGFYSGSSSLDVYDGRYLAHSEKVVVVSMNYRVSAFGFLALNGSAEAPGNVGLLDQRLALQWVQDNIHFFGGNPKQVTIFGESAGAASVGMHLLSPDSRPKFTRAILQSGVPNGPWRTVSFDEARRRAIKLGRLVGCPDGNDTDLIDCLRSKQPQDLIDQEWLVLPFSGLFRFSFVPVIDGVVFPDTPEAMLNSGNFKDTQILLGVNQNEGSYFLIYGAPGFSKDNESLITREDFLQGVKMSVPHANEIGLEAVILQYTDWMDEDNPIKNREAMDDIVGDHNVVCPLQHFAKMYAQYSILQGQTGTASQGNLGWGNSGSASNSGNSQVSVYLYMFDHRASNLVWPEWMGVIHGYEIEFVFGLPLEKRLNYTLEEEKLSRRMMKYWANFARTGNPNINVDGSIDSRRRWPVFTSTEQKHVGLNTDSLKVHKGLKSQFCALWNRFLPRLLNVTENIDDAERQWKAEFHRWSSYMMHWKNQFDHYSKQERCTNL

[3] = molecular target: 4-aminobutyrate aminotransferase, mitochondrial (Homo sapiens, UniProt P80404); assay: Inhibition of GABA transaminase
Sequence of 4-aminobutyrate aminotransferase, mitochondrial (P80404 whole entry): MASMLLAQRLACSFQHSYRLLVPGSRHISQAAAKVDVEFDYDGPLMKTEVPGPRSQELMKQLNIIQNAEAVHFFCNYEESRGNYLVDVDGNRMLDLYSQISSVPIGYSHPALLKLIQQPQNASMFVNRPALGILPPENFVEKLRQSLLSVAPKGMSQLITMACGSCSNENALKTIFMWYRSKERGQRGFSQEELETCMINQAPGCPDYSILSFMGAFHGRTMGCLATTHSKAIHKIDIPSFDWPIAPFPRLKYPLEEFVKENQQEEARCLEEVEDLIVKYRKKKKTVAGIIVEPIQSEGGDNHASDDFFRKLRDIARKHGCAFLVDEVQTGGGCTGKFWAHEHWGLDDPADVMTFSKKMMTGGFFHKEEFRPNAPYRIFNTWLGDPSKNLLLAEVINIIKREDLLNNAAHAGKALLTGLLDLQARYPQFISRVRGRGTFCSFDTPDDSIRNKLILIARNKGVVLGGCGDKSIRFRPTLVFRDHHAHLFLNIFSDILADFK

[4] = molecular target: Acetylcholinesterase (Electrophorus electricus) (UniProt O42275); assay: Inhibition of Electrophorus electricus AChE upto 500 uM by Ellman's method; how it was run: as §1
Sequence of Acetylcholinesterase (Electrophorus electricus) (O42275 24-633 limits assumed): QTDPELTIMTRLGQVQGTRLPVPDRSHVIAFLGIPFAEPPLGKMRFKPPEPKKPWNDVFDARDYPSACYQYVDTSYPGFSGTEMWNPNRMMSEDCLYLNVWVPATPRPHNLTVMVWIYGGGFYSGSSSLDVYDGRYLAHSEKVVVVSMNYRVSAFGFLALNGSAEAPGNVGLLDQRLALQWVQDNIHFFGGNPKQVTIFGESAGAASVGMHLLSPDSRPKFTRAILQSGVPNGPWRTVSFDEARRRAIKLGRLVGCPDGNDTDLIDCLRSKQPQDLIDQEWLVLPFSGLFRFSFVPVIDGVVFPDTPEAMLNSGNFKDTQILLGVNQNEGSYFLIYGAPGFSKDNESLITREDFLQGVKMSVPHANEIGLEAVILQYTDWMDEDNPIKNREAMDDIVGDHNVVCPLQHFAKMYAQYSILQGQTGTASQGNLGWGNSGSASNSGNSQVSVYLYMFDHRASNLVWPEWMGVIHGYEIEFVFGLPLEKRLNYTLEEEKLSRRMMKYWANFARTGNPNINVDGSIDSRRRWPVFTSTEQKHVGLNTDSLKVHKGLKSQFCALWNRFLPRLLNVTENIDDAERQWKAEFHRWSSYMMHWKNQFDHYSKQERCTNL

[5] = molecular target: Cholinesterase (Equus caballus, UniProt P81908); assay: Inhibition of horse serum BuChE by Ellman's method
Sequence of Cholinesterase (P81908 whole entry): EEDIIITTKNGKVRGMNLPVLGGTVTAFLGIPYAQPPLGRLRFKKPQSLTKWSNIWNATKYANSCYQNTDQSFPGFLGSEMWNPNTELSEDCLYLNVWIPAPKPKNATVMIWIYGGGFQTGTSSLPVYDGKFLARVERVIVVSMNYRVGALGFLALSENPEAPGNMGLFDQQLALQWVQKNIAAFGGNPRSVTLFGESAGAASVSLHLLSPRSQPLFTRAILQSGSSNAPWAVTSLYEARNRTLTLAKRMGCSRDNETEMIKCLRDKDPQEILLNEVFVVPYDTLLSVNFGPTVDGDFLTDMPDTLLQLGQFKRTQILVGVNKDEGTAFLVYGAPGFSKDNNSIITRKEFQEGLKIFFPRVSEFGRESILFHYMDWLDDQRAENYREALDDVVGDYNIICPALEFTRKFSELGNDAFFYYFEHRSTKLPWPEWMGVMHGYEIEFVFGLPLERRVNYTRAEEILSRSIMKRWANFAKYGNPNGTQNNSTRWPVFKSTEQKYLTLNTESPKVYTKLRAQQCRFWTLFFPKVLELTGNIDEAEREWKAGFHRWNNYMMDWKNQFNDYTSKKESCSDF

Sequence of Cholinesterase (Equus caballus) (P81908 whole entry): as above

| Structure (SMILES) | Activity [1] | IC50 [2] | further results |
| --- | --- | --- | --- |
| CO/N=C\c1ccc(O[C@@H]2O[C@H](CO)[C@@H](O)[C@H](O)[C@H]2O)cc1 | inactive | 0.49 µM | Ki [2]: 0.13 µM |
| O=Cc1ccc(O[C@@H]2OC[C@@H](OC(=O)c3ccccc3)[C@H](OC(=O)c3ccccc3)[C@H]2OC(=O)c2ccccc2)cc1 | inactive | 35 µM |  |
| O=Cc1ccc(O)cc1 [4-HYDROXYBENZALDEHYDE] |  |  | IC50 [3]: 33.6 µM |
| CO/N=C\c1ccc(O[C@@H]2O[C@H](COC(C)=O)[C@@H](OC(C)=O)[C@H](OC(C)=O)[C@H]2OC(C)=O)cc1 | inactive | 15.1 µM |  |
| CC(=O)OC[C@H]1O[C@@H](Oc2ccc(C=O)cc2)[C@H](OC(C)=O)[C@H](OC(C)=O)[C@@H]1OC(C)=O | inactive |  | Activity [4]: inactive |
| O=Cc1ccc(O[C@@H]2O[C@H](CO)[C@@H](O)[C@@H](O)[C@H]2O)cc1 | inactive |  | Activity [4]: inactive |
| CC(=O)OC[C@H]1O[C@@H](O[C@H]2[C@H](OC(C)=O)[C@@H](OC(C)=O)[C@H](Oc3ccc(C=O)cc3)O[C@@H]2COC(C)=O)[C@H](OC(C)=O)[C@@H](OC(C)=O)[C@H]1OC(C)=O | inactive |  | Activity [4]: inactive |
| NC(=S)N/N=C/c1ccc(O[C@@H]2OC[C@@H](OC(=O)c3ccccc3)[C@@H](OC(=O)c3ccccc3)[C@H]2OC(=O)c2ccccc2)cc1 |  | 46.4 µM | IC50 [5]: 71.8 µM |
| CO/N=C\c1ccc(O[C@@H]2OC[C@@H](OC(=O)c3ccccc3)[C@@H](OC(=O)c3ccccc3)[C@H]2OC(=O)c2ccccc2)cc1 |  | 3.08 µM | IC50 [5]: 45.8 µM |
| NC(=O)N/N=C/c1ccc(O[C@@H]2O[C@H](CO)[C@@H](O)[C@H](O)[C@H]2O)cc1 | inactive | 121 µM |  |
| NC(=O)N/N=C/c1ccc(O[C@@H]2OC[C@@H](OC(=O)c3ccccc3)[C@@H](OC(=O)c3ccccc3)[C@H]2OC(=O)c2ccccc2)cc1 |  | 7.07 µM | IC50 [5]: 48.7 µM |
| O=Cc1ccc(O[C@@H]2O[C@H](CO)[C@@H](O)[C@H](O)[C@H]2O)cc1 | inactive | 0.45 µM | Ki [2]: 0.73 µM |
| OC[C@H]1O[C@@H](Oc2ccc(/C=N/O)cc2)[C@H](O)[C@@H](O)[C@@H]1O | inactive |  |  |
| NC(=S)N/N=C/c1ccc(O[C@@H]2O[C@H](CO)[C@@H](O)[C@H](O)[C@H]2O)cc1 | inactive | 22.9 µM |  |
| CC(=O)OC[C@H]1O[C@@H](Oc2ccc(C=O)cc2)[C@H](OC(C)=O)[C@@H](OC(C)=O)[C@@H]1OC(C)=O | inactive | 1.5 µM |  |
| CC(=O)OC[C@H]1O[C@@H](Oc2ccc(/C=N/O)cc2)[C@H](OC(C)=O)[C@@H](OC(C)=O)[C@@H]1OC(C)=O | inactive |  |  |
| CC(=O)OC[C@H]1O[C@@H](Oc2ccc(/C=N/NC(N)=S)cc2)[C@H](OC(C)=O)[C@@H](OC(C)=O)[C@@H]1OC(C)=O | inactive | 21.5 µM |  |
| CC(=O)OC[C@H]1O[C@@H](Oc2ccc(/C=N/NC(N)=O)cc2)[C@H](OC(C)=O)[C@@H](OC(C)=O)[C@@H]1OC(C)=O | inactive | 143 µM |  |
| O=Cc1ccc(O[C@@H]2OC[C@@H](OC(=O)c3ccccc3)[C@@H](OC(=O)c3ccccc3)[C@H]2OC(=O)c2ccccc2)cc1 |  | 14 µM | IC50 [5]: 64.3 µM |
| O=Cc1ccc(O[C@@H]2OC[C@@H](O)[C@@H](O)[C@H]2O)cc1 | inactive | 0.2 µM | Ki [2]: 0.51 µM |
| CC(=O)OC[C@H]1O[C@@H](Oc2ccc(C=O)cc2)[C@H](OC(C)=O)[C@@H](OC(C)=O)[C@H]1OC(C)=O | inactive | 45.4 µM |  |
